Source: PubChem (several laboratories)
MIN6 prolif – induces beta-cell replication in MIN6 cells; MIN6 cells proliferation, ATPlite luminescence, 48 h; cells starved in 0.2% serum; 100% = growth in 10% serum; proliferation, % at 10 µM; 330,000 tested, 0.29% active; AID 2380;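 active means compounds whose signal lies at least 3.5 SD above the mean of all wells on their plate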;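 further: 0% = DMSO-treated cells in low-serum medium and 100% = 10% serum control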
m5-HT2A agonist – mouse HTR2A agonism via beta-arrestin recruitment. P35363. activation, % at 7.6 µM. 360,000 tested, 0.66% active. CHO-K1 mHTR2A beta-arrestin complementation, luminescence; percent of 30 µM serotonin response;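 active means activation above a run cutoff, the mean activation of all tested compounds plus 3 SD, cut at about 14% in these data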;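 further: 0% = plate median of compound wells and 100% = 30 µM serotonin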
Target sequence (P35363 whole entry, looked up): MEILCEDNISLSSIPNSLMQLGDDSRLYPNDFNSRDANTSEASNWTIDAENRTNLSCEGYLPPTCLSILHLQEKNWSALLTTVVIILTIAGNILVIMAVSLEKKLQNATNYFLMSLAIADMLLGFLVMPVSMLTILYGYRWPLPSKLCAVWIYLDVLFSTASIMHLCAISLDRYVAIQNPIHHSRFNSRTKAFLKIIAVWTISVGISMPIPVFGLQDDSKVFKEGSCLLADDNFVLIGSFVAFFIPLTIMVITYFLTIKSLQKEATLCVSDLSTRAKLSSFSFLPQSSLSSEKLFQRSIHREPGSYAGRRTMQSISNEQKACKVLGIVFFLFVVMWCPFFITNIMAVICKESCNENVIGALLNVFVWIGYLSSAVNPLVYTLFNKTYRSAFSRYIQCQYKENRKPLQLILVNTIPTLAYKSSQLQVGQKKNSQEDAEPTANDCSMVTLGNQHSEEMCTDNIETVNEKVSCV
MC4R antagonist – human MC4R antagonism in cAMP assay. P32245. MC4R-expressing cells, MTII-stimulated cAMP, LANCE TR-FRET. inhibition, % at 6.5 µM. 360,000 tested, 0.48% active. AID 540295;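 active means inhibition above its plate's cutoff, the mean of tested wells on that plate plus 3 SD, cut at about 29% in these data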;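 further: 0% = Melanotan II alone and 100% = Melanotan II plus saturating MCL0020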
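Material: human MC4R-expressing U2OS cells. Probe or stimulus: Melanotan II challenge. Dosing: 6.5 µM single dose. Times: 30-min compound, 1-h challenge, 1-h detection, room temperature. Technique: TR-FRET with Eu-cAMP and labeled anti-cAMP, 671 nm. Replication: singlicate.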
TMEM16A act – activators or potentiators of mouse TMEM16A chloride channel | Q8BHY3 | HEK293 TMEM16A/YFP-H148Q/I152L, iodide quench fluorescence; stronger effect = lower value | B-score at 10 µM | 340,000 tested, 0.3% active | AID 623877;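 active means fluorescence-ratio B-score plate-corrected deviation score at least 3 library SD below zero, with starting fluorescence score within 5 deviations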;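 further: channel opened by trigger with iodide after compound preincubation; score built on the fluorescence ratio of max minus min over baseline; more negative score means more quench and so TMEM16A activation or potentiation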
MC4R barr agon – activates human MC4R beta-arrestin recruitment. P32245. U2OS MC4R beta-arrestin complementation, luminescence; percent of melanotan II response, DMSO zero. activation, % at 8.9 µM. 360,000 tested, 0.98% active;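 active means activation above a per-plate cutoff, the mean activation of sample wells on that plate plus 3 SD, cut at about 8% in these data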
TMEM16A inh – inhibitors of mouse TMEM16A calcium-activated chloride channel. normalized B-score (activity score, 25-100; higher = stronger inhibition) at 10 µM. 310,000 tested, 1.2% active. Q8BHY3. HEK293 TMEM16A/YFP iodide influx fluorescence, ionomycin;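 active means ratio plate-corrected score three or more library SD toward inhibition, starting fluorescence score within five deviations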;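 further: score derived from kinetic fluorescence span divided by baseline fluorescence per well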
MC4R barr conf – human MC4R beta-arrestin agonism confirmation; shares compounds with MC4R barr agon; U2OS MC4R beta-arrestin recruitment, luminescence; scaled DMSO 0%, Melanotan II 100%; activation, % at 8.9 µM; 2,400 tested, 31% active; AID 602192;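 active means mean activation across replicates above the hit cutoff set in the earlier primary screen, cut at about 8% in these data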
MOR-DOR barr ag – counter-screen for MC4R agonists: agonists of mu-delta opioid heterodimer. AID 602194. shares compounds with MC4R barr agon. 2,400 tested, 5.8% active. activation, % at 9.2 µM. U2OS PathHunter beta-arrestin, beta-gal luminescence; percent of deltorphin B response, DMSO zero;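 active means mean activation across replicates exceeds the hit threshold derived in the earlier primary screen, cut at about 18% in these data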;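 further: 100% = deltorphin B at 0.9 µM final and 0% = DMSO alone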
* hit, by the source's call. Hits are enriched below; roughly 3.4% of the tested compounds scored in any of these assays.

For CCOc1ccc(C(=O)CCC(=O)NCC(=O)Nc2ccc(F)c(F)c2F)cc1 the results were m5-HT2A agonist 3.2, MC4R antagonist 6.1 and MC4R barr agon 2.3.
Screening O=C1COc2ccc(S(=O)(=O)N3CCN(c4cccc(C(F)(F)F)c4)CC3)cc2N1 returned MIN6 prolif -2.1, m5-HT2A agonist -1.4, MC4R antagonist 10.3, TMEM16A act inactive, MC4R barr agon 11.0*, TMEM16A inh inactive, MC4R barr conf 2.8 and MOR-DOR barr ag 7.2.
For O=CNc1cc(-c2cccc(F)c2)cn2c(-c3ccc(F)cc3)cnc12 the results were m5-HT2A agonist -5.1, MC4R antagonist 17.1, MC4R barr agon 11.9*, MC4R barr conf 16.4* and MOR-DOR barr ag 4.0.
Screening CCOC(=O)c1sc2ccccc2c1OC(=O)c1ccc(C)cc1 returned MIN6 prolif -5.3, m5-HT2A agonist -1.1, MC4R antagonist 5.3, TMEM16A act inactive, MC4R barr agon 14.0*, TMEM16A inh inactive, MC4R barr conf 7.2 and MOR-DOR barr ag 8.4.
CCOc1ccc(-c2cc(C(=O)Nc3cccc(C(F)(F)F)c3)[nH]n2)c(C)c1 was read as m5-HT2A agonist -4.7, MC4R antagonist 4.1, MC4R barr agon 10.9*, MC4R barr conf 5.8 and MOR-DOR barr ag 5.5.
`COc1cccc(-c2cc(NC=O)c3ncc(-c4cc(OC)c(OC)c(OC)c4)n3c2)c1` gave m5-HT2A agonist -0.7, MC4R antagonist -49.0, MC4R barr agon 27.7*, MC4R barr conf 6.4 and MOR-DOR barr ag 3.7.
COC(=O)c1ccc(CSc2nnc(NC(=O)c3cc4c(s3)CCCC4)s2)cc1 was read as MIN6 prolif -5.7, m5-HT2A agonist -0.4, MC4R antagonist 6.9, TMEM16A act inactive, MC4R barr agon 18.3*, TMEM16A inh inactive, MC4R barr conf -0.3 and MOR-DOR barr ag 1.9.
`Cc1ccc2cc3c(NC(=O)c4ccco4)nn(CC(C)C)c3nc2c1` gave MIN6 prolif 0.5, m5-HT2A agonist 0.5, MC4R antagonist 7.0, TMEM16A act inactive, MC4R barr agon 12.9*, TMEM16A inh inactive, MC4R barr conf -1.5 and MOR-DOR barr ag 2.9.
`Cn1ccnc1SCC(=O)Nc1ccc(Br)cc1C(F)(F)F` gave MIN6 prolif -0.9, m5-HT2A agonist -4.1, MC4R antagonist -0.6, TMEM16A act inactive, MC4R barr agon -4.9 and TMEM16A inh inactive.
Screening O=C(O)c1ccccc1SC1CC(=O)N(c2ccccc2)C1=O (centres undefined) returned MIN6 prolif 0.0, m5-HT2A agonist 2.6, MC4R antagonist -2.3, TMEM16A act inactive, MC4R barr agon 1.8 and TMEM16A inh inactive.
`Cc1nnc(N2CCCC(C(=O)Nc3cc(F)ccc3F)C2)c2nn(-c3ccccc3)c(C)c12` (centres undefined) gave MIN6 prolif -4.6, m5-HT2A agonist 2.3, MC4R antagonist 24.3, TMEM16A act inactive, MC4R barr agon 2.3 and TMEM16A inh inactive.
Screening CN(C)c1ccc(-c2ccnc3c2CC(C)(C(=O)NCC2CC2)O3)cc1 (centres undefined) returned m5-HT2A agonist -6.1, MC4R antagonist 10.3 and MC4R barr agon -1.5.
Screening O=C(CCc1ccccc1)NC(NC(=S)Nc1ccc(Br)cc1)C(Cl)(Cl)Cl (centres undefined) returned MIN6 prolif -4.0, m5-HT2A agonist 0.9, MC4R antagonist 21.4, TMEM16A act inactive, MC4R barr agon 13.5*, TMEM16A inh inactive, MC4R barr conf 4.8 and MOR-DOR barr ag 6.0.
COc1ccc(C2=Nc3ccccc3C2(O)CCN2C(=O)c3ccccc3C2=O)cc1 (centres undefined) was read as m5-HT2A agonist 2.9, MC4R antagonist 1.4 and MC4R barr agon 2.9.
For COc1ccc(C(=O)OCC(=O)NC(C)CCc2ccccc2)cc1 (centres undefined) the results were MIN6 prolif -1.1, m5-HT2A agonist 5.2, MC4R antagonist 7.1, TMEM16A act inactive, MC4R barr agon 0.5 and TMEM16A inh inactive.
For O=Nc1c2cc3ccccc3[nH]c-2c2ccccc12 the results were m5-HT2A agonist 3.2, MC4R antagonist -1.3, TMEM16A act inactive, MC4R barr agon 10.3*, MC4R barr conf 6.7 and MOR-DOR barr ag 10.6.
Screening Cc1c(NC(=O)c2cc(-c3ccccc3)nc3ccccc23)c(=O)n(-c2ccccc2)n1C returned MIN6 prolif -5.0, m5-HT2A agonist 0.6, MC4R antagonist 24.5, TMEM16A act inactive and MC4R barr agon 0.7.
O=C(NCCC(=O)N1CCc2ccccc21)c1ccco1 was read as MIN6 prolif 8.0, m5-HT2A agonist -3.5, MC4R antagonist 7.2, TMEM16A act inactive, MC4R barr agon -0.5 and TMEM16A inh inactive.
CCOCC(=O)Nc1c(C(=O)Nc2ccc(OC)cc2OC)oc2ccccc12 was read as MIN6 prolif 0.7, m5-HT2A agonist -2.0, MC4R antagonist 3.4, TMEM16A act inactive, MC4R barr agon 12.8*, TMEM16A inh inactive, MC4R barr conf 9.9* and MOR-DOR barr ag 6.2.
Screening COc1ccc(C2C(C#N)=C(C)NC3=C2C(=O)c2ccccc23)cc1 (centres undefined) returned MIN6 prolif -3.1, m5-HT2A agonist -5.4, MC4R antagonist 13.2, TMEM16A act inactive, MC4R barr agon 1.1 and TMEM16A inh inactive.
For O=C(Nc1cccnc1)c1cc(-c2cccc(Br)c2)nc2ccccc12 the results were MIN6 prolif -3.5, m5-HT2A agonist 0.3, MC4R antagonist 3.8, TMEM16A act inactive, MC4R barr agon 2.6 and TMEM16A inh inactive.
Screening c1ccc(CSc2ccc(-c3ccc4c(c3)OCO4)nn2)cc1 returned MIN6 prolif 0.0, m5-HT2A agonist 3.7, MC4R antagonist -3.2, TMEM16A act inactive, MC4R barr agon 28.6*, TMEM16A inh inactive, MC4R barr conf 3.4 and MOR-DOR barr ag 3.6.
Screening COCc1ccc(C(=O)Nc2cccc(S(=O)(=O)N(C)c3ccccc3)c2)cc1 returned MIN6 prolif -4.2, m5-HT2A agonist -5.8, MC4R antagonist 4.7, TMEM16A act inactive and MC4R barr agon 0.9.
